Experimental data reported in publication PMC6429430 (ACS Chemical Neuroscience, 2018).
Like-named read-outs stand apart in the source and are kept apart here.

How the values were obtained:
HDAC11 = molecular target: T1, HDAC11 (Homo sapiens, UniProt Q96DB2); test: Recombinant HDAC isoform biochemical assay
T1 sequence (Q96DB2 1-347): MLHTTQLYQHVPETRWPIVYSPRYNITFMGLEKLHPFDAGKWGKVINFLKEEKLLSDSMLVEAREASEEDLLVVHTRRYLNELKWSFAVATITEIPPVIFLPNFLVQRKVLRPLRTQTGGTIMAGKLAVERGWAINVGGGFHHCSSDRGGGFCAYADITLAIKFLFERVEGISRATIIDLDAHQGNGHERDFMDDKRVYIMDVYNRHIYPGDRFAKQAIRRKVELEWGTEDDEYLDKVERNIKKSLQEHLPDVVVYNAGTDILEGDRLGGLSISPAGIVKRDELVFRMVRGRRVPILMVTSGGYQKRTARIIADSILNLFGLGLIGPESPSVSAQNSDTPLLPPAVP

[1] = tested on: hippocampal LTP (Schaffer collateral-CA1); test: LTP in 5xFAD mice; assay type: in vivo, mouse; conditions: aged 5xFAD mice, 1 mg/kg po for 14 days
How it was run: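 Aged 5xFAD mice on a C57BL/6J background (9–12 months) and age-matched WT mice were dosed by oral gavage once daily for 14 days (n = 8 per group). Hippocampal slices (350 μm) were held at room temperature for at least 1 h in oxygenated aCSF (pH 7.4), then perfused at 30 °C for 0.5 h in a multielectrode chamber. Schaffer collateral–CA1 LTP was recorded as normalised fEPSP slope over the last 10 min.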

[2] = tested on: human myeloid progenitors; test: Colony forming cell; assay type: cell-based; conditions: human bone marrow cells, 14 days in culture
How it was run: (§1)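 Normal human bone marrow light-density cells, thawed rapidly and washed in IMDM + 10% FBS, were plated at 2.0 × 10^4 cells per culture. Medium was semisolid methylcellulose with rhIL-3 10 ng/mL, rhGM-CSF 10 ng/mL, rhSCF 50 ng/mL and Epo 3 U/mL. Compound was added at final 10, 2 and 0.4 μM, with 0.1% DMSO solvent control and 5-FU (1.0, 0.1, 0.01 μg/mL) as positive control. After 14 days, erythroid (CFU-E, BFU-E) and myeloid (CFU-GM) colonies were scored microscopically. Three replicate cultures were compared with solvent control by two-tailed t test.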

[3] = cited from earlier work
[4] = tested on: human erythroid progenitors; test: Colony forming cell; assay type: cell-based; conditions: human bone marrow cells, 14 days in culture
How it was run: as §1

[5] = rats, 1.5, 5, 15 mg/kg daily orally, 2 weeks; cited from earlier work
[6] = Reported 2 week toxicity of CI-994 in dogs; assay type: in vivo, dog
[7] = tested on: dendritic spines in CA1 region of the dorsal hippocampus; test: Hippocampal dendritic spine density analysis; assay type: in vivo, mouse; conditions: WT mice

## CC(=O)Nc1ccc(C(=O)Nc2ccccc2N)cc1 [CI-994]
HDAC11
  IC50: > 30 µM
[1]
  effect on impaired LTP: improves impaired LTP
[2]
  myeloid progenitors: % control at 10 μM: 0 % control
[3]; 2 weeks of daily dosing
  reported NOAEL in dogs: 0.5 mg/kg
[3]; dogs, 0.5, 2, 5 mg/kg daily, 2 weeks
  dose-limiting toxicity: primarily bone marrow suppression
[3]; male dogs, 2 mg/kg daily
  day 12 AUC: 9.91 ng·h/mL
[4]
  erythroid progenitors: % control at 10 μM: 0 % control
[5]
  dose-limiting toxicity: primarily bone marrow suppression
[6]; HED at reported dog NOAEL vs efficacious HED
  safety margin: 3.4 fold
[6]; dog, in vivo, 0.5 mg/kg
  NOAEL at 2 weeks: 16.2 mg/kg
[7]; 1 mg/kg daily oral for 14 days, vs vehicle
  increase in total spine density: 29%
[7]; oral daily 14 days, Rodin-A 1, 3, 6 mg/kg, CI-994 1 and 3 mg/kg
  dendritic spine density compared to vehicle-treated controls: significant increases in spine density
